OX1R antag-1 = antagonists of human orexin 1 receptor | AID 434989 | CHO/OX1R cells, Fluo-8 calcium fluorescence, orexin A | O43613 | actives 0.43% (n = 330,000) | inhibition, % at 5 µM;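 active = inhibition above its plate's threshold, mean inhibition of all tested compounds on the plate plus 3 SD, cut at about 37% in these data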;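 also: 0% = orexin A challenge wells and 100% = SB-334867-A antagonist wells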
Target sequence (O43613 whole entry, looked up): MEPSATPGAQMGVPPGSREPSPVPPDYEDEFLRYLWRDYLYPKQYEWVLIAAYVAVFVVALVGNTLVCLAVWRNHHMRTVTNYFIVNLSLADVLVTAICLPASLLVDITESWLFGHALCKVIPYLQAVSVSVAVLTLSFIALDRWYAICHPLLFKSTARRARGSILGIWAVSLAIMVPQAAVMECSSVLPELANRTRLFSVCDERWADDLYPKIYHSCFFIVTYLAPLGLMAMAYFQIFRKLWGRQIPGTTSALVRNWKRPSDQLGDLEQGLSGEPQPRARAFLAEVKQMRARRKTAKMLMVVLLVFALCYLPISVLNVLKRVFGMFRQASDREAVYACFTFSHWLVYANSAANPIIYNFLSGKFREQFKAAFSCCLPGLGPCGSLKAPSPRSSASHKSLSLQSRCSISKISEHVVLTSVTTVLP
OX1R antag-2 = blocks the human orexin 1 receptor. inhibition, % at 6.6 µM. O43613. actives 1.8% (n = 330,000). OX1R-expressing cells, FRET antagonist read-out; in the data active = inhibition mostly above about 38%, no sharp cut-off; inactive = mostly below about 40%;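 also: 0% = agonist challenge alone and 100% = reference antagonist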
TAAR1 agonist = human TAAR1 agonism; activation, % at 3 µM; actives 0.99% (n = 360,000); CHO RD-HGA16 TAAR1, Fluo-8 calcium fluorescence; vehicle wells 0%, saturating PEA agonist 100%; Q96RJ0;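 active = activation above the mean activation of all test compounds in the run plus 3 SD, cut at about 38% in these data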
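test system = CHO RD-HGA16 cells carrying human TAAR1 plus Gα16 | schedule = 17-24 h seeding, 75 min 37 °C dye, 30 min RT | compound dosing = 3 µM single concentration | control set = DMSO and PEA EC100 | replicates = n 1 | signal = Fluo-8 fluorescence, 5 s baseline then 140 s kinetic read | measure = percent activation vs PEA EC100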
CHO parental Ca = counter-screen: ATP calcium response change in parental CHO cells. parental CHO-K1, ATP-induced calcium, Fluo-8 fluorescence. inhibition, % at 5.6 µM. actives 0.63% (n = 330,000). AID 463079;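 active = inhibition above that plate's mean sample inhibition plus 3 SD, cut at about 26% in these data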;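 also: 0% = ATP-challenged DMSO wells and 100% = DMSO wells without ATP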
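Measured by: calcium-sensitive Fluo-8 fluorescence / Test system: CHO parental line / Controls: ATP-challenged DMSO wells low, unchallenged DMSO wells high / Measure: % inhibition / Compound: single nominal dose of 5.6 µM per compound / Replicates: single well per compound, no replicates / Reagent: ATP as calcium-mobilizing challenge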
GPR7 antag = blocks human GPR7 receptor signaling; P48145; GPR7-expressing cells, fluorescence antagonist assay; inhibition, % at 4.4 µM; AID 1861; actives 1.1% (n = 290,000); in the data active = inhibition above about 16%, passing the limit was not always enough;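 also: cells stimulated with the agonist NPW; 0% = agonist with vehicle and 100% = vehicle without agonist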
Target sequence (P48145 whole entry, looked up): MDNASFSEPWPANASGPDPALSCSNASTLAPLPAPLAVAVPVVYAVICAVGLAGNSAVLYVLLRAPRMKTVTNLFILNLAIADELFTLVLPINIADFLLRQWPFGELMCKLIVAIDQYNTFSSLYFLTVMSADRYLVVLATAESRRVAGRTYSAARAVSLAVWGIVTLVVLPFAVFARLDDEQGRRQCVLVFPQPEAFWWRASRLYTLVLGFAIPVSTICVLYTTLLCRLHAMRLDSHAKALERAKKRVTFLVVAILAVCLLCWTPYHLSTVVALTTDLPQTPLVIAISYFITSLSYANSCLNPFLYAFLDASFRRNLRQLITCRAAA
TAAR1 antagonist = human TAAR1 antagonism; actives 1.5% (n = 360,000); Q96RJ0; CHO RD-HGA16 TAAR1, Fluo-8 calcium fluorescence, antagonist; inhibition, % at 3 µM; AID 624466;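 active = inhibition above a per-plate cutoff, the mean inhibition of test compounds on that plate plus 3 SD, cut at about 49% in these data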;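 also: 0% = DMSO plus EC80 beta-PEA response and 100% = DMSO alone without agonist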
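Test system: CHO RD-HGA16 cells bearing hTAAR1 | Reagent: β-PEA, EC80 | Compound dosing: 3 µM, single point | Schedule: Dye loading 75 min at 37 °C, then 30 min room temperature | Signal: Calcium fluorescence with Fluo-8 | Evaluation: Percent inhibition of PEA-evoked calcium signal, max/basal emission ratio | Control set: DMSO-only wells and EC80 β-PEA-stimulated wells | Repeats: Singlicate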
* marks the source's active call; other numbers are inactive results; . = not tested or not shown. This is a sample that favours compounds with a hit; in the whole collection about 4.6% have one here.

SMILES	OX1R antag-1	OX1R antag-2	TAAR1 agonist	CHO parental Ca	GPR7 antag	TAAR1 antagonist
NC(=O)c1ccc(NCc2ccco2)c([N+](=O)[O-])c1	-1.5	128.4*	5.5	-1.7	-4.6	8.9
O=C(NCCNC(=O)Nc1ccc(Cl)cc1)Nc1ccc(Cl)cc1	.	.	4.2	.	.	4.9
Cc1onc(-c2c(Cl)cccc2Cl)c1C(=O)N1CCCc2ccccc21	33.4	54.6*	-2.2	-23.2	-10.9	-12.9
Cc1ccc(S(=O)(=O)/N=C2/NC(=O)/C(=C/c3ccncc3)S2)cc1	-9.1	5.5	-0.1	-9.6	0.4	12.7
COc1ccc(NC(=O)CSc2nnc(CN3CCOCC3)n2C)cc1Cl	-12.0	0.8	0.3	-3.2	-1.9	-7.6
COc1ccccc1-c1cc2nc(NCCc3ccc(S(N)(=O)=O)cc3)ccn2n1	.	.	4.1	.	.	55.5*
COc1ccc(CCNc2nc(C)nc3c2oc2ccccc23)cc1OC	30.7	53.5*	12.6	57.6*	12.6	48.9*
CC(=O)Nc1ccc(S(=O)(=O)N2CCSC2c2ccccc2)cc1 (stereo not given)	-13.1	19.9	21.4	10.6	-4.9	-0.2
CC(=O)c1ccc(N(CC(=O)NC2CCCC2)C(=O)CCC(=O)Nc2cc(C)on2)cc1	-3.6	9.3	3.9	5.0	-15.4	-17.6
Cc1ccc(C(=O)N2CCCC(c3ccc(Cl)cc3)=N2)cc1	-58.2	5.6	6.2	-49.2	-12.8	7.9
Cc1c(C=NCCOCc2ccccc2)cnn1C	-66.7	15.4	41.7*	-13.8	-0.9	24.5
O=C(c1ccccc1[N+](=O)[O-])n1cnc2ccccc21	3.5	15.1	-1.9	0.3	-6.2	-0.5
O=C1N[C@@H](Cc2ccccc2)COC(=O)[C@H](Cc2ccc(F)cc2)CC/C=C/C[C@@H]1CC(=O)N(CCO)Cc1ccccc1	-16.6	6.2	2.8	-23.2	.	16.8
COc1cccc(Nc2cc(C)c3ccccc3n2)c1	-30.5	48.9*	-3.0	-28.4	-1.2	-14.5
O=C(N/N=C/c1cccnc1)c1ccc(NC(=O)c2ccccc2Cl)cc1	-4.5	21.0	11.7	-7.0	7.6	50.4*
O=C(c1cc(-c2ccc(Cl)cc2)nc2ccccc12)N1CCC1	-19.2	12.6	2.2	-10.7	.	20.4
COc1cc(/C=C/C(=O)N2CCCc3ccccc32)cc(OC)c1OC	-12.3	28.9	10.1	-18.6	-12.3	52.3*
O=C(Nc1cccc([N+](=O)[O-])c1)c1cc2ccccc2cc1O	23.8	50.8*	11.8	36.1*	8.9	2.7
CC(=O)Nc1ccc(N=Cc2c(O)c3ccccc3oc2=O)cc1	.	.	-0.9	.	-2.7	1.3
CC(=O)OC[C@]12CC[C@H]3[C@@](C)(CC[C@H]4C(C)(C)CCC[C@]34C)[C@@H]1C[C@H](C1=CC(=O)O[C@@H]1OC(C)=O)O2	19.0	-0.2	.	64.2*	.	.
O=C(Nc1cccc2ncccc12)c1cccnc1	1.4	37.1	-1.6	6.1	-2.0	-1.2
COc1ccc(N2CCN(C(=O)c3ccc(CS(=O)(=O)c4ccc(OC)cc4)o3)CC2)cc1	-18.9	8.9	1.5	-20.5	2.4	3.6
CCc1ccc(NC(=O)c2ccc(F)c(S(=O)(=O)N(CC)c3ccccc3)c2)cc1	0.0	24.8	6.1	33.8	-18.2	58.9*
Cc1cc(C)n(-c2nc(NC(C)(C)C)nc(NC(C)(C)C)n2)n1	-8.3	21.5	4.5	5.6	-5.4	-4.5
O=C(CSc1nc2ccccc2s1)N1c2ccccc2Sc2ccc(C(F)(F)F)cc21	-11.9	6.2	1.6	-2.5	-17.9	-12.0
SMILES	OX1R antag-1	OX1R antag-2	TAAR1 agonist	CHO parental Ca	GPR7 antag	TAAR1 antagonist
CCOC(=O)c1c(NC(=O)c2ccco2)sc2c1CCCC2	-8.8	7.7	7.2	-5.1	-14.1	-1.3
Cc1ccc(CNC(=O)C(=O)NCC2OCCN2C(=O)c2cccs2)cc1 (stereo not given)	-17.9	7.2	-0.1	-8.2	2.8	-10.2
CC(C)c1ccc(/C=C/C(=O)NC(=S)Nc2ccc(CN3CCOCC3)cc2)cc1	-3.2	24.2	7.1	-5.0	-9.5	66.7*
Clc1ccc(SCCOCCN2CCc3ccccc3C2)cc1	-23.0	22.1	38.0*	-17.9	11.0	-6.9
O=C(COc1ncnc2scc(-c3ccccc3)c12)NC1CCCc2ccccc21 (stereo not given)	8.4	72.7*	1.0	-8.5	-16.4	-8.6
CSc1ccccc1NC(=O)Cn1c([N+](=O)[O-])cnc1C	7.4	1.8	2.3	-0.7	-16.8	12.1
O=c1oc2ccccc2c(NCc2ccccc2F)c1[N+](=O)[O-]	-8.4	56.0	5.0	-7.4	-8.9	0.1
COc1ccc(CCOC(=O)c2ccc(N)c([N+](=O)[O-])c2)cc1	19.5	32.5	17.6	47.1*	-9.6	10.2
O=C(CN1C(=O)c2cccc([N+](=O)[O-])c2C1=O)N1CCN(S(=O)(=O)c2ccccc2)CC1	23.6	33.7*	6.3	-18.7	.	-8.0
Cc1ccc(S(=O)(=O)/N=C2/NC(=O)/C(=C\c3ccccc3)S2)cc1	4.1	32.6*	-1.7	10.1	.	15.3
C[C@H](CO)N1C[C@H](C)[C@@H](CN(C)S(C)(=O)=O)OCc2cn(nn2)CCCC1=O	.	.	0.2	.	.	7.8
COc1ccc([N+](=O)[O-])c(S(=O)(=O)c2ccc(Cl)cc2)n1	38.0	48.0	-2.9	45.6*	7.5	7.8
Cc1ccc(S(=O)(=O)NCCC(=O)OCc2ccc([N+](=O)[O-])cc2)cc1C	17.3	13.8	0.6	40.9*	.	50.2*
NC(COCc1ccccc1)c1csc(Nc2ccc(C(=O)c3ccccc3)cc2)n1 (stereo not given)	.	.	49.9*	.	.	42.7
Cc1ccnc(NC(=O)c2cccc(NC(=O)c3ccc(Cl)c(Cl)c3)c2)c1	.	.	13.8	.	.	54.1*
COc1ccccc1CNS(=O)(=O)c1cccc2nsnc12	5.9	38.6	9.6	-7.7	-19.3	-13.4
COc1ccccc1NC(=O)N(C)C[C@@H]1OCc2cnnn2CCCC(=O)N([C@@H](C)CO)C[C@@H]1C	.	.	4.2	.	.	-8.3
CC(=O)Oc1ccc(Cn2c(C)c(C(=O)NCc3cccc(C(F)(F)F)c3)sc2=O)cc1	.	.	1.5	.	.	27.5
CCOC(=O)C1CCCN(C(=S)Nc2cc(C)cc(C)c2)C1 (stereo not given)	-2.6	12.3	50.4*	-2.5	-0.3	46.1
COc1cc(/C=C2\SC(=O)NC2=O)ccc1OCC(=O)N1CCOCC1	15.6	51.8*	-0.8	-13.7	.	-9.9
CCCCCCCCCCCCCCCC[N+](C)(C)CC	32.7	13.9	31.7	29.4	.	79.4*
